From PubChem
Sampled rows, rich in hits. Any-hit rate of the full collection: about 3.1%.
DENV2 CPE rescue: inhibitors of DENV2 cytopathic effect; DENV2-infected cells, cytopathic effect rescue, plate reader; CPE inhibition, % at 9.99 µM; actives 1.7% (n = 350,000); in the data active = CPE inhibition above about 20%, passing the limit was not always enough; tested in BHK-21 cells
miR122 inh: inhibitors of miR-122 in Huh7 cells. actives 0.3% (n = 340,000). Huh7 miR-122 Renilla luciferase sensor, 48 h; neutral wells = 0, positive control = 100. activation (reporter increase), % at 12.5 µM;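 active = mean replicate activation score at least 90 and every replicate individually at or above 90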;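 note: higher luciferase means less miR-122 activity so hits act as miR-122 inhibitors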
Cneo AK release: Cryptococcus neoformans lysis via adenylate kinase release; AID 651654; lysis activity, % at 15 µM; actives 0.2% (n = 360,000); C. neoformans lysis, adenylate kinase release luminescence, 4 h; normalised: neutral wells 0, clomiphene wells 100;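 active = mean lysis activity across replicates of at least 80%, whatever share of replicates individually reach that level; inactive = mean lysis activity below 80%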
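Signal: Adenylate kinase release luminescence | Assay system: Log-phase Cryptococcus neoformans yeast cells | Input: Cells at 5 × 10^6 per mL | Buffer or medium: Fresh YPD growth medium | Compound: Single dose | Schedule: Static 4 h at 37 °C with compound, 1 h detection | Controls: Clomiphene | Read-out: Luminescence rise reflecting yeast cell lysis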
Ecoli rRNA inh: selective bacterial rRNA inhibition in E. coli; E. coli WT GFP vs humanized-ribosome RFP mutants, fluorescence, 24 h; active compounds read low; DMSO median 0, no signal -100; GFP signal change (wild-type ribosome), % (test concentration not listed); actives 1.6% (n = 350,000); AID 720706;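 active = significant combined selectivity score with lowered wild-type GFP, culture density cut under 30%, mutant RFP and density less affected; inactive = any of these conditions unmet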
E-sel inducer: E-selectin induction on HUVECs; HUVEC E-selectin immunofluorescence imaging; normalized: neutral wells 0, TNF-alpha wells 100; activation, % at 7.58 µM; P16581; AID 686992; actives 0.37% (n = 260,000);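 active = mean E-selectin-positive cell signal at least 10% of the positive control, reached in at least 60% of replicates, without over 20% cell loss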
Target sequence (P16581 whole entry, looked up): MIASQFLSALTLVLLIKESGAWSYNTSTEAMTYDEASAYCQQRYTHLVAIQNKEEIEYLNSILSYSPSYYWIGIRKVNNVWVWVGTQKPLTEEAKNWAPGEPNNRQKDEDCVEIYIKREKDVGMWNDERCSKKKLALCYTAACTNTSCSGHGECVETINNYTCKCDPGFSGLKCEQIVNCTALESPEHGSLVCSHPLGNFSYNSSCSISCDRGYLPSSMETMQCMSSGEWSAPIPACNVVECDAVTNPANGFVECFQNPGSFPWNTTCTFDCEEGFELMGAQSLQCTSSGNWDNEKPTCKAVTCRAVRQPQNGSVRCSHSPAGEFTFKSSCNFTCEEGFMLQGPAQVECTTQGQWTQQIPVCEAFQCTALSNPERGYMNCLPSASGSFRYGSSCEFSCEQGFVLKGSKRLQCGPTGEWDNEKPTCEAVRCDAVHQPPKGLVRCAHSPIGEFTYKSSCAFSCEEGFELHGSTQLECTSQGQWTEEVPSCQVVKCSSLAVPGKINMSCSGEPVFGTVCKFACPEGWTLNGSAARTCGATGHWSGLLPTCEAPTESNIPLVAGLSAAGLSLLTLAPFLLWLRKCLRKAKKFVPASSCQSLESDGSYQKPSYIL
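System: HUVEC, human umbilical vein endothelial cells; quantity: 3,000 cells/well; buffer or medium: EGM-2 medium, gelatin-coated wells; dosing: single-point compound dose; detection: immunofluorescence imaging; evaluation: % PE-positive cells; benchmarks: TNF-alpha, DMSO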
Hits are given with their value; 0 = inactive; ? = inconclusive; - = no result shown; [ ] = remark or other dose.

SMILES	DENV2 CPE rescue	miR122 inh	Cneo AK release	Ecoli rRNA inh	E-sel inducer
CC(C)NC(=O)N1C[C@H]2[C@@H](c3ccccc31)[C@@H](CO)N2C(=O)NC(C)C	0	0	0	0	0
COc1ccc2oc(C)c(C(=O)c3ccccc3)c2c1	?	-	-	-30	0
COC(=O)[C@H]1[C@H](CO)[C@H]2Cn3c(ccc(/C=C/c4ccccc4)c3=O)[C@H]2N1C(=O)C1CCCC1	0	-	0	0	0
CCN(CC)c1ccc(NC(=O)CSc2nc(C)cc(=O)[nH]2)cc1	0	0	0	-14	0
O=C(c1ccccc1F)N1CC[C@@H]2[C@@H](CO)Nc3ccc(-c4cccc(F)c4)cc3[C@@H]21	-	103.9[16.7 µM]	0	0	0
O=C(C1CCCC1)N1CC[C@@H]2[C@H](CO)Nc3ccc(C#Cc4ccc(F)cc4)cc3[C@@H]21	0	-	-	0	53.7
COc1ccc(/C=C(\NC(=O)c2ccc([N+](=O)[O-])cc2)C(=O)NCCCN2CCOCC2)cc1	0	0	0	-14	0
O=C(O)C[C@@H]1CC[C@@H](NC(=O)Nc2ccccc2)[C@@H](CO)O1	0	-	0	0	0
Cc1ccc2cccc(OCc3cccc([N+](=O)[O-])c3)c2n1	0	0	0	0	0
COCC(=O)Nc1ccc2c(c1)C(=O)N(C)[C@@H]1CC[C@H](CC(=O)NCC(F)(F)F)O[C@@H]1CO2	0	0	0	0	0
CCC(=O)N(C)C[C@H]1Oc2cc(Br)ccc2S(=O)(=O)N([C@@H](C)CO)C[C@H]1C	0	0	0	0	0
O=C(O)C(Cc1ccc(Cl)cc1)NS(=O)(=O)c1ccc(Cl)cc1 (stereo not drawn)	23	0	0	0	0
CC(C)C#Cc1ccc([C@@H]2[C@H](CO)N3CCCCN(C(=O)c4ccc5c(c4)OCO5)C[C@@H]23)cc1	0	0	110.9	0	0
CNC(=S)NNC(=O)c1ccc2c(c1)OCO2	0	-	-	0	-
C[C@H](CO)N1C[C@H](C)[C@H](CN(C)C(=O)Cc2ccccc2)Oc2ncc(-c3cncnc3)cc2C1=O	0	0	0	0	0
O=C(C[C@@H]1CC[C@H]2[C@@H](COC[C@H](O)CN2Cc2ccc(Oc3ccccc3)cc2)O1)N1CCc2ccccc2C1	0	0	0	-	-
CC(=O)Nc1ccc2c(c1)CC(=O)N(C)C[C@@H](C)[C@H](CN(C)C)O2	-	-	-	0	-
COc1ccccc1CNC(=O)CSc1ccccc1	0	-	-	0	-
CC(=O)NCc1ccc(C(=O)COC(=O)COc2ccc(Cl)c(C)c2)s1	65	0	0	0	0
Cc1noc(C)c1NC(=O)N(C)C[C@@H]1Oc2ccc(NC(=O)Cc3ccccc3)cc2CC(=O)N([C@H](C)CO)C[C@H]1C	0	0	0	0	0
O=C1ON=C(c2ccccc2)/C1=C\c1ccco1	?	0	0	0	0
O=C(CN1CCN(Cc2ccc(Cl)cc2)CC1)N/N=C/C=C/c1ccccc1[N+](=O)[O-]	0	-	-	-42	0
CCc1ccc(C(C(=O)NC2CCCCC2)N(C(=O)c2csnn2)C2CC2)cc1 (stereo not drawn)	0	0	0	0	39.1
CN1CCN(C(=O)C[C@@H]2CC[C@@H]3[C@@H](COc4ccc(NC(=O)C5CCCCC5)cc4C(=O)N3C)O2)CC1	0	0	0	0	0
O=C(c1ccc(CS(=O)Cc2ccccc2Cl)o1)N1CCN(c2cccc(Cl)c2)CC1 (stereo not drawn)	0	-	0	0	-
SMILES	DENV2 CPE rescue	miR122 inh	Cneo AK release	Ecoli rRNA inh	E-sel inducer
CC(C)C[C@@H]1CN(CCCC[C@H]2CNC(=O)C(=O)N2CCC2CCCCC2)C(=O)C(=O)N1Cc1ccccc1	24	-	-	0	-
C[C@@H]1CN([C@@H](C)CO)C(=O)c2cc(NC(=O)Nc3ccc(F)cc3)ccc2O[C@@H](C)CCCCO[C@@H]1CN(C)Cc1ccc2c(c1)OCO2	0	0	0	0	0
N#Cc1cc2c(nc1SCc1ccccc1)CCCCC2	-	0	0	-	-
C[C@H](CO)N1C[C@H](C)[C@H](CN(C)C(=O)c2ccc3c(c2)OCO3)Oc2cc(-c3ccccc3)ccc2S1(=O)=O	0	0	0	0	108
CC(C)Cn1c(SCC(=O)N2CCN(S(=O)(=O)c3ccccc3)CC2)nc2ccccc21	-	0	0	-32	-
CCCC#Cc1ccc2c(c1)O[C@H](CN(C)C(=O)COC)[C@H](C)CN([C@H](C)CO)S2(=O)=O	0	0	0	0	0
CCn1cc(CN2CCCC(CNS(=O)(=O)c3ccc(OC)cc3)C2)cn1 (stereo not drawn)	0	-	0	0	0
CCOC(=O)Nc1ccc(N2CCOCC2)c(S(=O)(=O)N2CCOCC2)c1	26	0	0	0	0
C/C=C/c1ccccc1[C@H]1[C@@H](C#N)N(C(=O)CN2CCOCC2)[C@H]1CO	0	-	-	0	0
CCOC(=O)c1cn[nH]c1NC(=S)Nc1ccc(Cl)cc1	0	0	0	-41	0
CN(C)CC(=O)Nc1ccc2c(c1)[C@H]1C[C@H](CC(=O)N(C)C)O[C@@H](CO)[C@H]1O2	-	-	-	0	-
C[C@H]1CN([C@@H](C)CO)C(=O)c2cc(NC(=O)NC3CCCCC3)ccc2O[C@@H]1CN(C)C(=O)Nc1ccccc1	0	93.4[16.7 µM]	0	0	0
Cc1ccc(-c2nnc(Nc3ccc4c(c3)OCO4)c3ccccc23)cc1S(N)(=O)=O	0	180	0	0	-
COc1ccc2c3c(n(C)c2c1)[C@H](CO)N(Cc1ccncc1)CC31CCN(C(=O)Cc2ccncc2)CC1	76.5	-	-	0	0
C[C@H]1CN([C@@H](C)CO)C(=O)c2cccc(N(C)C)c2O[C@@H]1CN(C)C(=O)Nc1ccc2c(c1)OCO2	0	0	0	0	0
CCOC(=O)C(=CNc1ccc(C(F)(F)F)cc1)C(=O)OCC	0	-	-	-23	-
CO[C@H]1CN(C)C(=O)c2cc(NS(C)(=O)=O)ccc2OC[C@@H](C)N(Cc2cccnc2)C[C@H]1C	-	0	-	0	0
C[C@H]1CN([C@@H](C)CO)S(=O)(=O)c2ccc(-c3cncnc3)cc2O[C@@H]1CN(C)C(=O)C1CCC1	0	0	0	0	0
CCOC(=O)c1cnc2c(c(C)nn2C)c1Oc1ccccc1F	0	-	-	-32	-
O=C(Nc1cccc(Br)c1)c1ccc(CN2CCc3ccccc3C2)cc1	0	0	0	0	0
CC(C)NC(=O)Nc1ccc2c(c1)CC(=O)N([C@H](C)CO)C[C@@H](C)[C@@H](CN(C)Cc1ccc(Oc3ccccc3)cc1)O2	0	97[16.7 µM]	105	0	0
COc1ccc(CN(C)C[C@@H]2OCCCC[C@H](C)Oc3ccc(N(C)C)cc3C(=O)N([C@H](C)CO)C[C@@H]2C)cc1	-	0	94	0	0
